Screening results deposited in PubChem by several laboratories.
HCV core dimer: inhibitors of HCV core protein dimerization, primary screen, biochemical, TR-FRET, high-throughput; AID 1899, 2009; TR-FRET GST/Flag-core106 dimerization, 1536-well; actives 0.33% (n = 300,000); inhibition, % at 5 µM;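 active means inhibition above the mean of all tested compounds plus 3 SD, set per screening campaign, cut at about 45% in these data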
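Material: Tagged HCV core106 pair (GST and Flag) | Amount: GST-core106 13.5 nM, Flag-core106 17 nM | Medium: KF-containing HEPES buffer, pH 7.45, DTT, CHAPS, BSA | Reagent: Eu donor and XL665 acceptor anti-tag antibodies | Schedule: 4 h at 22.5 °C | Technique: Time-resolved FRET, ex 340 nm, em 617 and 671 nm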
DNA FID counter: compounds displacing fluorescent DNA intercalator, primary screen, artefact control for HCV NS3 helicase inhibitor project, biochemical, FID fluorescence; DNA fluorescent intercalator displacement; inhibition, % at 7.9 µM; actives 0.17% (n = 290,000); in the data active means inhibition above about 37%;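 further: 0% = vehicle and 100% = reference compound; higher means more ethidium bromide displaced from hairpin DNA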
NRP1-CendR mod: modulators of CendR peptide binding to NRP-1, primary screen, biochemical, fluorescence polarization, uHTS. FAM-RPARPAR peptide binding to NRP-1. actives 0.85% (n = 360,000). AID 602438, 2012. Neuropilin-1 (Homo sapiens), O14786. inhibition, % at 25 µM;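 active means inhibition or corrected inhibition above about 18%, plus a signal ratio from 0.5 to 1.5, limit read from the data, passing the limit was not always enough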
MEX-5 binding: MEX-5 zinc finger RNA-binding disruptors – biochemical, C. elegans, fluorescence polarization, MLPCN library, primary screen. Zinc finger protein mex-5 (Caenorhabditis elegans), Q9XUB2. MEX-5/FITC-TCR2 RNA binding; hits give low values. activity score (negative = inhibition of binding), % at 10 µM. actives 0.38% (n = 300,000);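 active means inhibition past about -25% in most replicates, and total fluorescence under double the plate's negative control median, limit read from the data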;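 further: 0% = DMSO and -100% = 5 µM competing unlabeled TCR2 RNA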
Active calls of the source: *; x = no result shown. The list is not random: actives were taken first. Their share in the collection is about 1.5%.

SMILES	HCV core dimer	DNA FID counter	NRP1-CendR mod	MEX-5 binding
COc1ccc(S(=O)(=O)N2CCN(Cc3cccc([N+](=O)[O-])c3)CC2)cc1	-2	x	20*	1
C#CCOCCOCCOCCNc1nc(N2CCN(C(=O)[C@H]([C@@H](C)CC)n3cc([C@@H](N)CO)nn3)CC2)nc(N2CCN(C(=O)[C@H]([C@@H](C)CC)n3cc([C@@H](N)CC(C)C)nn3)CC2)n1	3	31	7	-38*
CCOCCCNC(=O)C(c1ccc(C)cc1)N(Cc1cccs1)C(=O)c1ccccc1O (stereo unspecified)	2	-31	29*	0
Cc1ccc(C)c(CC(=O)N2CCCC(c3cc(C(=O)NCc4cccnc4)no3)C2)c1 (stereo unspecified)	x	x	5	x
COc1ccc(C)c2sc(N(CCN(C)C)C(=O)/C=C/c3cccs3)nc12	-7	32	5	0
COc1ccc(C(=O)[C@H]2[C@H]3C(=O)N(c4ccc(OC(C)=O)cc4)C(=O)[C@H]3C3C=CC=NN32)cc1 (stereo partly specified)	26	-18	-29	2
CCOc1ccc(OCC)c(NC(=O)C2CCN(c3cnccn3)CC2)c1	7	-37	2	-1
COc1ccc(-c2cc(C(=O)NCCCN3CCOCC3)c3cc(C(C)C)ccc3n2)cc1	6	37*	-6	4
COc1ccccc1N(C)S(=O)(=O)c1ccc(C(=O)N(CC(N)=O)C(C)C)cc1	0	-13	25*	1
CCOc1ccc(CCN2C(=S)N([C@@H](CC(C)C)CN3CCCC3CN3C(=S)NC[C@@H]3CC(C)C)C[C@@H]2Cc2ccc(O)cc2)cc1 (stereo partly specified)	x	x	-5	x
O=C(CSc1nnc(-c2ccc(Cl)cc2)n1-c1ccc(Cl)cc1)N/N=C/c1ccco1	12	-33	-10	0
O=C(COC(=O)C1=Cc2ccccc2OC1)NCc1ccc(F)cc1	x	x	44	x
COc1ccccc1N(CC(=O)NC1CCCC1)C(=O)CCC(=O)Nc1ccccn1	11	-32	21*	4
CCc1nnc(NC(=O)c2cc(-c3ccco3)nc3ccccc23)s1	73*	-10	-22	-2
Cc1c(C(=O)/C=C/N(C)C)nnn1-c1ccc(F)c(Cl)c1	0	-11	38*	1
Cc1nn(-c2ccccc2)c(N)c1C(c1ccc(C(C)C)cc1)c1c(C)nn(-c2ccccc2)c1N	12	-31	2	3
COc1ccc(/C=C/C(=O)Nc2cccc(F)c2)cc1S(=O)(=O)N1CCOCC1	-2	-23	23*	0
Cc1c(C(=O)Nc2ccc(S(=O)(=O)NCC3CCCO3)cc2)cccc1[N+](=O)[O-] (stereo unspecified)	-2	-4	38*	0
COC(=O)C1=C(C(=O)OC)[C@@H]2N(C)c3ccc(OC)cc3[C@@]23C[C@@H](C(=O)OC)N(C(=O)NCCBr)C3=N1	13	x	x	1
O=C1c2cccc3c(N4CCCCC4)ccc(c23)C(=O)N1c1ccccc1O	2	-10	128	-56*
CC1C2(C)OC(=N)C(C#N)(C(C)O2)C1(C#N)C#N (stereo unspecified)	1	-1	5	-30*
Cc1cccc2sc(NC(=O)CN3C(=O)C4CC=CCC4C3=O)nc12 (stereo unspecified)	-1	-8	32*	-1
CCNS(=O)(=O)c1cc(OC)ccc1OC	-2	38*	5	2
Cc1cc(C)c2cc(C#N)c(N3CCCN(S(=O)(=O)c4ccccc4)CC3)nc2c1	12	-3	x	-1
Cc1[nH]c2ccccc2c1C(=O)C(=O)NCc1nnnn1-c1ccc(F)cc1	x	x	3	x
SMILES	HCV core dimer	DNA FID counter	NRP1-CendR mod	MEX-5 binding
Cn1c(COc2ccc(C(=O)O)cc2)nc2ccccc21	-2	-2	14	0
C#CCOCCOCCOCCNc1nc(N2CCN(C(=O)[C@H](CCCCN)n3cc([C@@H](N)CC(C)C)nn3)CC2)nc(N2CCN(C(=O)[C@H](Cc3cc4ccccc4[nH]3)n3cc([C@@H](N)Cc4ccc(O)cc4)nn3)CC2)n1	-22	76*	-1	0
CCc1cccc(C)c1NC(=O)CSc1nc2ccc(N3C(=O)c4ccccc4C3=O)cc2s1	47*	-5	6	2
COc1ccccc1NCCC(=O)OCC(=O)NCc1ccco1	58*	-8	2	2
CCCCCNC(=O)C(c1cccc2ccccc12)n1c(=O)c(-c2cc3ccccc3[nH]2)nc2ccccc21 (stereo unspecified)	x	x	-1	x
C/C=C\C=C\C(=O)Nc1cccc(C2=NOC3(C2)C[C@H](C(N)=O)N(C(=O)c2ccccc2C(=O)c2ccccc2)C3)c1 (stereo partly specified)	50*	x	x	1
COc1ccccc1CNC(=O)CSc1ccc(C(=O)Nc2ccccc2OC)cc1[N+](=O)[O-]	25	-4	4	-3
CCN(CC)c1ccc2nc3c4ccccc4c(=O)cc-3oc2c1	x	-2	x	1
CN(N=Nc1cccc([N+](=O)[O-])c1)c1ccccc1	2	0	7	-2
COc1ccccc1N1CCN(C(=O)c2cc3c(s2)CCC3)CC1	74*	-36	3	-1
CC(C)NC(=O)Nc1nnc([C@H]2C[C@H](O)[C@@H](CO)O2)s1	x	x	-1	x
CN(N)c1nc(-c2ccccc2)nnc1C(F)(F)F	3	-3	34*	0
CC1CCN(C(=O)C2CCC(CNS(=O)(=O)c3ccc4c(c3)C(C)(C)C(=O)N4C)CC2)CC1 (stereo unspecified)	x	x	-6	x
COc1ccc(C)cc1S(=O)(=O)Nc1cc2c3c(c1)C(C)C(=O)N3CCC2 (stereo unspecified)	-2	x	23*	0
CCOc1ccc2oc(C(=O)OCC(=O)N(CC(C)C)c3c(N)n(Cc4ccccc4)c(=O)[nH]c3=O)c(C)c2c1	x	x	-21	x
O=C(O)c1ccccc1C(=O)NCc1ccccc1	-5	-3	3	0
CCCCc1nc2sc3c(SCC(=O)NCc4ccco4)ncnc3c2c2c1CCC2	105*	-8	-14	2
CC(C)(C)c1ccc(C(=O)Nc2cccc3ncccc23)cc1	6	-39	50	-74*
OCC[C@H]1C[C@H](O)[C@@H](O)[C@]2(CCCO2)O1	-2	x	38*	1
Cc1ccc2c(c1)c(=O)c1c3n2CCN(C(=O)CCl)C3CC1 (stereo unspecified)	47*	-1	26*	-8
COc1cc(/C=C2\C(=O)NN(c3ccc(C)cc3)C2=O)cc([N+](=O)[O-])c1O	-3	-20	-1	-15
Cc1ccccc1-c1cc(C(=O)N2CCCC2)c2ccccc2n1	53*	-19	-3	-1
COc1cccc(-c2ccc3c(c2)O[C@@H](CN(C)Cc2cncnc2)[C@@H](C)CN([C@H](C)CO)S3(=O)=O)c1	x	x	12	x
Cc1oc2ccc(O)cc2c1C(=O)OC(C)C	0	-6	11	-3
CCCC(=O)Nc1ccc(S(=O)(=O)N2CCc3ccccc32)cc1	x	x	-6	x
CC(=NC1CCCC1)c1c(C)[nH]n(-c2nc3ccccc3s2)c1=O	9	-1	-48	-43*
C=C(NC(=O)C(=C)NC(=O)c1csc(C2=NC3c4csc(n4)C4NC(=O)c5csc(n5)C([C@@](C)(O)C(C)O)NC(=O)C5CSC(=N5)/C(=C\C)NC(=O)C(C(C)O)NC(=O)c5csc(n5)[C@]3(CC2)NC(=O)C(C)NC(=O)C(=C)NC(=O)C(C)NC(=O)C(C(C)CC)NC2C=Cc3c(C(C)O)cc(nc3C2O)C(=O)OC4C)n1)C(N)=O (stereo partly specified)	70*	x	x	x
O=C(O)CSc1cc(NS(=O)(=O)c2ccc(Cl)cc2)c2ccccc2c1O	-12	-4	-7	0
COC(=O)c1c(NC(=O)CN2CCC3(O)CCCCC3C2c2ccc(F)cc2)sc(C)c1C (stereo unspecified)	6	-29	-5	1
CN=c1scc(-c2cccs2)n1/N=C/c1ccc(O)c(O)c1O	7	-19	-5	-1
